Laboratory results published in PMC10546156 (Journal for Immunotherapy of Cancer, 2023).

System: HLA-typed donor PBMC, CD8 T cells
Experiment: Immunogenicity assessment: tetramer/dextramer staining of donor T cells
Format: cell-based, human
Settings: two C*07:01 healthy donor buffy coats, prior to or after sequential dextramer enrichment
Method in brief: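 Dextramers were assembled from UV-exchange MHC monomers. 1–3×10^8 PBMC were treated with 50 nM dasatinib plus FcR block (30 min, 37°C), then with 10 µg/mL dextramer pool (1 h, 4°C), and bead-enriched sequentially over two columns. Enriched cells were either surface-stained for flow cytometry with the whole sample acquired, or expanded 10–14 days (irradiated allogeneic feeders, anti-CD3/28, IL-2 300 IU/mL, IL-7/IL-15 5 ng/mL) before re-enrichment.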

_FRRS(ph)PTKSSL_ [pRBM14]
C*07:01 PP-CTL responses by dextramer pool: could not detect responses

_HRYS(ph)TPHAF_ [pRAF1]
C*07:01 PP-CTL responses by dextramer pool: could not detect responses

_RRFS(ph)GTAVY_ [pZNF518A]
C*07:01 PP-CTL responses by dextramer pool: could not detect responses

_RRPS(ph)LLSEF_ [pNCOR]
C*07:01 PP-CTL responses by dextramer pool: could not detect responses

_RRYS(ph)DPPTY_ [pMYO9B]
C*07:01 PP-CTL responses by dextramer pool: could not detect responses

_KRAS(ph)GQAFEL_ [pSTMN]
C*07:01 PP-CTL responses by dextramer pool: could not detect responses

_KRAS(ph)FAKSV_ [pWNK]
C*07:01 PP-CTL responses by dextramer pool: could not detect responses
